Measured values taken from publication PMC9096626 (RSC Advances, 2022).

Key:
[1] = iEDDA cycloaddition kinetics with TCO-OH; conditions: water : DMSO (4 : 1), 37 °C
How it was run: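 Pseudo-first-order runs at 37 °C used varied TCO-OH concentrations at 10- to 50-fold excess over the tetrazine amino acid. Full spectra (700–200 nm) were followed by time-resolved UV-Vis and fitted as single-step kinetics to give kobs. Second-order rate constants came from the slope of kobs against [TCO-OH].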

[2] = system: Somatostatin receptor type 2 (SSTR2); conditions: statement in words; cited from earlier work

Compound	iEDDA cycloaddition rate relative to methyl analogue 4b [1]	affinity for Somatostatin receptor type 2 (SSTR2) [2]
Cl.N[C@@H](CC1=CCC(O)(c2nncnn2)C=C1)C(=O)O (stereo partly drawn) [4a]	14 times	
Cl.N[C@@H](Cc1ccc(Oc2nnc(-c3ccccc3)nn2)cc1)C(=O)O [4c]	three times faster than 4b	
octreotide		high affinity
